According to ChEMBL document CHEMBL1133105, “Antimalarial, antitrypanosomal, and antileishmanial activities and cytotoxicity of bis(9-amino-6-chloro-2-methoxyacridines): influence of the linker” (J Med Chem, 2000):
Blank lines part the entries; values can stand above or below the molecule they belong to.

How the values were obtained:
Leishmania infantum [1] = experiment: Percentage of activity against Leishmania infantum at 3.13 uM; assay type: functional
Procedure, shortened: (§1)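 Starch-stimulated mouse peritoneal macrophages, 30 000/well, infected after 24 h with spleen-derived L. infantum amastigotes (10:1) together with 2-fold drug dilutions (12.5–1.56 µM). Incubated 7 days at 37 °C, 5% CO2. Wright-stained slides scored microscopically as % reduction of total parasite load or of infected macrophages. Uninfected treated cultures judged microscopically for macrophage toxicity.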

MRC5 [2] = experiment: Cytotoxicity on MRC-5 cells at 3.13 uM; assay type: functional; conditions: Homo sapiens
Procedure, shortened: (§2)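 MRC-5 human diploid embryonic lung cells seeded at 5 000/well, washed after 24 h, then given 2-fold drug dilutions (25, 12.5, 6.25, 3.13 µM) in RPMI + 5% FCS, final DMSO below 0.5%. Incubated 7 days at 37 °C, 5% CO2. MTT colorimetric read-out, scored as % reduction of absorbance at 540 nm versus untreated controls.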

Trypanosoma cruzi [3] = experiment: Percentage of activity against Trypanosoma cruzi at 12.5 uM; assay type: functional
Procedure, shortened: (§3)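 Mouse peritoneal macrophages, 30 000/well, infected after 24 h with about 100 000 T. cruzi trypomastigotes per well plus 2-fold drug dilutions (12.5–1.56 µM). Incubated 4 days at 37 °C, 5% CO2. Methanol-fixed, Giemsa-stained and scored microscopically as % reduction of total parasite load (free trypomastigotes plus intracellular amastigotes) versus untreated controls.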

Trypanosoma brucei [4] = experiment: Percentage of activity against Trypanosoma brucei at 6.25 uM; assay type: functional
Procedure, shortened: (§4)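 Bloodstream-form T. brucei in HMI-9 medium, 10 000 parasites/well, exposed to 12.5, 6.25, 3.13 and 1.56 µM drug for 4 days. Read-out is % inhibition of parasite multiplication. Macrophage toxicity judged on mouse primary peritoneal macrophages.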

Trypanosoma cruzi [5] = experiment: Percentage of activity against Trypanosoma cruzi at 1.56 uM; assay type: functional; procedure, shortened: as §3
Trypanosoma cruzi [6] = experiment: Percentage of activity against Trypanosoma cruzi at 6.25 uM Concentration; assay type: functional; procedure, shortened: as §3
MRC5 [7] = experiment: Cytotoxicity on MRC-5 cells at 12.5 uM; assay type: functional; conditions: Homo sapiens; procedure, shortened: as §2
Trypanosoma brucei [8] = experiment: Percentage of activity against Trypanosoma brucei at 1.56 uM; assay type: functional; procedure, shortened: as §4
MRC5 [9] = experiment: Cytotoxicity on MRC-5 cells at 25 uM; assay type: functional; conditions: Homo sapiens; procedure, shortened: as §2
Leishmania infantum [10] = experiment: Percentage of activity against Leishmania infantum at 1.56 uM; assay type: functional; procedure, shortened: as §1
Trypanosoma brucei [11] = experiment: Percentage of activity against Trypanosoma brucei at 3.13 uM; assay type: functional; procedure, shortened: as §4
Trypanosoma cruzi [12] = experiment: Percentage of activity against Trypanosoma cruzi at 3.13 uM; assay type: functional; procedure, shortened: as §3
Leishmania infantum [13] = experiment: Percentage of activity against Leishmania infantum 6.25 uM; assay type: functional; procedure, shortened: as §1
Trypanosoma brucei [14] = experiment: Percentage of activity against Trypanosoma brucei at 12.5 uM; assay type: functional; procedure, shortened: as §4
Plasmodium falciparum = experiment: In vitro sensitivity for Plasmodium falciparum FcB1R; assay type: functional, organism-based
Procedure, shortened: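 Asynchronous P. falciparum cultures in human erythrocytes (0.5% parasitemia, 1% haematocrit) exposed to serially diluted drug for 24 h at 37 °C. [3H]hypoxanthine (0.5 µCi/well) then added for a further 24 h. Uptake compared with drug-free controls on the same plate. IC50 taken from the concentration–response curve, averaged over independent experiments. DMSO ≤0.1%.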

MRC5 [15] = experiment: Cytotoxicity on MRC-5 cells at 6.25 uM; assay type: functional; conditions: Homo sapiens; procedure, shortened: as §2
Leishmania infantum [16] = experiment: Percentage of activity against Leishmania infantum at 12.5 uM Concentration; Toxic upon mouse primary peritoneal macrophages; assay type: functional, organism-based; procedure, shortened: as §1
Trypanosoma cruzi [17] = experiment: Percentage of activity against Trypanosoma cruzi at 12.5 uM; Toxic upon mouse primary peritoneal macrophages; assay type: functional, organism-based; procedure, shortened: as §3

IC50 (Plasmodium falciparum): 0.176 µM
Structure (SMILES): COc1ccc2nc3cc(Cl)ccc3c(NCCCCCCCCCCCCNc3c4ccc(Cl)cc4nc4ccc(OC)cc34)c2c1
Percent antileishmanial activity (reduction of parasite load) (Leishmania infantum [1]): 40%
cytotoxicity at 3.13 µM (MRC5 [2]): 0%
T. cruzi parasite load reduction (Trypanosoma cruzi [3]): 90%
Inhibition of parasite multiplication (Trypanosoma brucei [4]): 100%
Parasite load reduction (Trypanosoma cruzi [5]): 0%
Reduction of T. cruzi parasite load (Trypanosoma cruzi [6]): 40%
cytotoxicity at 12.5 µM (MRC5 [7]): 20%
Percent inhibition of parasite multiplication (Trypanosoma brucei [8]): 70%
cytotoxicity at 25 µM (MRC5 [9]): 100%
Antileishmanial activity (% reduction of parasite load) (Leishmania infantum [10]): 0%
Parasite growth inhibition (Trypanosoma brucei [11]): 100%
Reduction of T. cruzi parasite load (Trypanosoma cruzi [12]): 0%
Antileishmanial activity (% reduction of parasite load) (Leishmania infantum [13]): 80%
Inhibition of parasite multiplication (Trypanosoma brucei [14]): 100%
cytotoxicity at 6.25 µM (MRC5 [15]): 0%
Cytotoxicity (Leishmania infantum [16]): Toxic

IC50 (Plasmodium falciparum): 0.273 µM
Structure (SMILES): COc1ccc2nc3cc(Cl)ccc3c(NCCCN(CCCNc3c4ccc(Cl)cc4nc4ccc(OC)cc34)C(=O)C(CCCCNC(=O)OCC3c4ccccc4-c4ccccc43)NC(=O)OC(C)(C)C)c2c1 (stereo not drawn)
Percent antileishmanial activity (reduction of parasite load) (Leishmania infantum [1]): 0%
cytotoxicity at 3.13 µM (MRC5 [2]): 20%
Inhibition of parasite multiplication (Trypanosoma brucei [4]): 100%
Cytotoxicity (Trypanosoma cruzi [17]): Toxic
Parasite load reduction (Trypanosoma cruzi [5]): 0%
Reduction of T. cruzi parasite load (Trypanosoma cruzi [6]): 80%
cytotoxicity at 12.5 µM (MRC5 [7]): 90%
Percent inhibition of parasite multiplication (Trypanosoma brucei [8]): 100%
cytotoxicity at 25 µM (MRC5 [9]): 100%
Antileishmanial activity (% reduction of parasite load) (Leishmania infantum [10]): 0%
Parasite growth inhibition (Trypanosoma brucei [11]): 100%
Reduction of T. cruzi parasite load (Trypanosoma cruzi [12]): 20%
Antileishmanial activity (% reduction of parasite load) (Leishmania infantum [13]): 40%
Inhibition of parasite multiplication (Trypanosoma brucei [14]): 100%
cytotoxicity at 6.25 µM (MRC5 [15]): 80%
Cytotoxicity (Leishmania infantum [16]): Toxic

IC50 (Plasmodium falciparum): > 0.5 µM
Structure (SMILES): COc1ccc2nc3cc(Cl)ccc3c(NCCCN(CCCNc3c4ccc(Cl)cc4nc4ccc(OC)cc34)C(=O)CCN3CCNCC3)c2c1
Percent antileishmanial activity (reduction of parasite load) (Leishmania infantum [1]): 0%
cytotoxicity at 3.13 µM (MRC5 [2]): 0%
T. cruzi parasite load reduction (Trypanosoma cruzi [3]): 90%
Inhibition of parasite multiplication (Trypanosoma brucei [4]): 100%
Parasite load reduction (Trypanosoma cruzi [5]): 0%
Reduction of T. cruzi parasite load (Trypanosoma cruzi [6]): 0%
cytotoxicity at 12.5 µM (MRC5 [7]): 0%
Percent inhibition of parasite multiplication (Trypanosoma brucei [8]): 95%
cytotoxicity at 25 µM (MRC5 [9]): 15%
Antileishmanial activity (% reduction of parasite load) (Leishmania infantum [10]): 0%
Parasite growth inhibition (Trypanosoma brucei [11]): 99%
Reduction of T. cruzi parasite load (Trypanosoma cruzi [12]): 0%
Antileishmanial activity (% reduction of parasite load) (Leishmania infantum [13]): 0%
cytotoxicity at 6.25 µM (MRC5 [15]): 0%
Cytotoxicity (Leishmania infantum [16]): Toxic

IC50 (Plasmodium falciparum): 0.057 µM
Structure (SMILES): COc1ccc2nc3cc(Cl)ccc3c(NCCCCCCCCCCNc3c4ccc(Cl)cc4nc4ccc(OC)cc34)c2c1
Percent antileishmanial activity (reduction of parasite load) (Leishmania infantum [1]): 70%
cytotoxicity at 3.13 µM (MRC5 [2]): 0%
T. cruzi parasite load reduction (Trypanosoma cruzi [3]): 99%
Inhibition of parasite multiplication (Trypanosoma brucei [4]): 100%
Parasite load reduction (Trypanosoma cruzi [5]): 0%
Reduction of T. cruzi parasite load (Trypanosoma cruzi [6]): 70%
cytotoxicity at 12.5 µM (MRC5 [7]): 80%
Percent inhibition of parasite multiplication (Trypanosoma brucei [8]): 100%
cytotoxicity at 25 µM (MRC5 [9]): 90%
Antileishmanial activity (% reduction of parasite load) (Leishmania infantum [10]): 20%
Parasite growth inhibition (Trypanosoma brucei [11]): 100%
Reduction of T. cruzi parasite load (Trypanosoma cruzi [12]): 40%
Antileishmanial activity (% reduction of parasite load) (Leishmania infantum [13]): 90%
Inhibition of parasite multiplication (Trypanosoma brucei [14]): 100%
cytotoxicity at 6.25 µM (MRC5 [15]): 0%
Cytotoxicity (Leishmania infantum [16]): Toxic

IC50 (Plasmodium falciparum): 0.071 µM
Structure (SMILES): COc1ccc2nc3cc(Cl)ccc3c(NCCCN(CCCNc3c4ccc(Cl)cc4nc4ccc(OC)cc34)C(=O)C(CNC(=O)OCC3c4ccccc4-c4ccccc43)NC(=O)OC(C)(C)C)c2c1 (stereo not drawn)
Percent antileishmanial activity (reduction of parasite load) (Leishmania infantum [1]): 70%
cytotoxicity at 3.13 µM (MRC5 [2]): 55%
Inhibition of parasite multiplication (Trypanosoma brucei [4]): 100%
Cytotoxicity (Trypanosoma cruzi [17]): Toxic
Parasite load reduction (Trypanosoma cruzi [5]): 0%
Reduction of T. cruzi parasite load (Trypanosoma cruzi [6]): 90%
cytotoxicity at 12.5 µM (MRC5 [7]): 60%
Percent inhibition of parasite multiplication (Trypanosoma brucei [8]): 100%
cytotoxicity at 25 µM (MRC5 [9]): 68%
Antileishmanial activity (% reduction of parasite load) (Leishmania infantum [10]): 20%
Parasite growth inhibition (Trypanosoma brucei [11]): 100%
Reduction of T. cruzi parasite load (Trypanosoma cruzi [12]): 20%
Antileishmanial activity (% reduction of parasite load) (Leishmania infantum [13]): 95%
cytotoxicity at 6.25 µM (MRC5 [15]): 57%
Cytotoxicity (Leishmania infantum [16]): Toxic
